Activity calls are given as the source filed them. No cut-off for these calls is given here.

One assay deals with OVSAHO. The assay can be described thus: Antiproliferative activity against human OVSAHO cells after 48 hrs. It is filed as functional, cell-based. The procedure, abridged:
(§1)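 Cells seeded at 15,000/well and incubated overnight at 37 °C, then switched to medium containing compound in µg/mL concentrations. Incubation was 48 h at 37 °C, 5% CO2, then 2 h with WST-type TetraColor One. A450 gave % viability, reported as % inhibition of proliferation, mean of four replicates.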

Assay [1] concerns LM8G7. The assay can be described thus: Antiproliferative activity against mouse LM8G7 cells after 48 hrs. It is filed as functional, cell-based. The procedure, abridged: as §1
Assay [2] in a line: (§2) Antiproliferative activity against VEGF expressing mouse LM8G7 cells assessed as cell index every 10 mins by RT-CES method. It is filed as functional, cell-based. The procedure, abridged:
(§3)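 LM8G7 seeded at 10,000 cells/well on electronic-sensing e-plates; about 24 h later, in log phase, medium with various compound concentrations or DMSO control was added. Impedance cell index was recorded every 10 min and plotted against time. IC50 was obtained by non-linear regression of concentration–response curves.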

The subject of assay [3] is LM8G7. The assay is described as §2. It is filed as functional, cell-based. The procedure, abridged: as §3
For the next assay, the system named is Endothelial cell. Kind of assay: Antiangiogenic activity in mouse endothelial cells assessed as inhibition of tube formation at 50 uM after 18 hrs by microscopic analysis in presence of VEGF. In kind it is functional, cell-based. The procedure, abridged:
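UV♀2 mouse endothelial cells, 100 µL suspension at 4 × 10⁵ cells/mL, seeded onto Matrigel solidified 30 min at 37 °C, with or without compound (50 µM) and VEGF (2 ng/mL); DMSO 0.1% vehicle. After 18 h, reorganization of the sub-confluent monolayer into capillary-like tubes in 3-D Matrigel was photographed by light microscopy.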

The subject of a further assay is LM8. Kind of assay: Antiproliferative activity against mouse LM8 cells after 48 hrs. It is filed as functional, cell-based. The procedure, abridged: as §1
A short description of assay [4]: Inhibition of VEGF secretion in mouse LM8G7 cells at 102 uM after 48 hrs by immunoassay. It is filed as functional. The note with it: LM8G7, 48 h. The procedure, abridged: (§4)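 LM8G7 (1 × 10⁶ cells/well) in 6-well plates were incubated 24 h, then given serum-free medium with compound at 56, 102 or 204 µM for 48 h at 37 °C. Supernatant was centrifuged 5000 rpm, 5 min, 4 °C and protein measured by BCA. Mouse VEGF was quantified by sandwich ELISA against a recombinant VEGF standard (HRP detection, A450).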

Assay [5] in a line: Inhibition of VEGF secretion in mouse LM8G7 cells at 204 uM after 48 hrs by immunoassay. In kind it is functional. The note with it: LM8G7, 48 h. A digest of the protocol:
as §4

In another assay the test system is SK-OV-3. Kind of assay: Antiproliferative activity against human SKOV3 cells after 48 hrs. It is filed as functional, cell-based. The procedure, abridged: as §1
Assay [6] is described as follows: Inhibition of VEGF secretion in mouse LM8G7 cells at 56 uM after 48 hrs by immunoassay. In kind it is functional. The note with it: LM8G7, 48 h. The procedure, abridged:
as §4

On to `CS(=O)(=O)c1ccc(CN2C(=O)NC3(CC4CCC(C3)N4Cc3ccc(F)c(F)c3)C2=O)cc1` (stereo unspecified), for which the result in the assay with OVSAHO, in the assay with LM8G7 [1], in the assay on LM8 and in the assay with SK-OV-3 was Active. Also, the IC50 in [2] was 13 µM. In addition, the Activity result with LM8G7 [3] is “Dose-dependent effect”. Also, the inhibition result in the assay on Endothelial cell is “Active”. Further, at 102 µM the inhibition in assay [4] was 46.7%. The inhibition at 204 µM in assay [5] was found to be 63.9%. Also, testing at 56 µM in assay [6] gave an inhibition of 23.8%.

Take `CS(=O)(=O)c1ccc(CN2C(=O)NC3(CC4CCC(C3)N4Cc3cccc(F)c3)C2=O)cc1` (stereo unspecified): the outcome in the assay on OVSAHO, with LM8G7 [1], in the assay on LM8 and in the assay on SK-OV-3 was Active. Further, in assay [2], the IC50 turned out to be 102 µM. For the same compound, the Activity entry in the assay with LM8G7 [3] is “Dose-dependent effect”.

The record behind these values is ChEMBL document CHEMBL1155263, “Anti-tumor and anti-angiogenic activity of novel hydantoin derivatives: Inhibition of VEGF secretion in liver metastatic osteosarcoma cells” (Bioorg Med Chem, 2009).
